Screens: PubChem BioAssay, several laboratories
NLRP3 yeast inh – NALP3 inflammasome inhibitors in reconstituted yeast, primary screen, luminescence, uHTS | Yeast reconstituted NLRP3/ASC/caspase-1, beta-gal luminescence, 24 h | inhibition, % at 10 µM | 0.39% of 330,000 active | AID 2825, 2010;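 active = inhibition of 50% or more; inactive = inhibition below 50%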;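 note: plate controls were induced DMSO wells for no effect and uninduced yeast grown without galactose for full effect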
NALP1 inh – NALP1 inflammasome inhibitors in reconstituted yeast, colorimetric, S. cerevisiae, triplicate retest; S. cerevisiae NALP1/ASC/caspase-1 growth, X-gal OD620, 72 h; 0.61% of 280,000 active; inhibition, % at 10 µM; AID 2071, 2009; in the data active = inhibition mostly above about 24%, no sharp cut-off; inactive = mostly below about 32%
PolyA inh – polyadenylation inhibitors in yeast reporter cells, primary screen, luminescence, S. cerevisiae; S. cerevisiae SKY197-pL101 polyadenylation reporter, beta-gal luminescence; efflux-impaired pdr1/pdr3 knockout yeast; score 100 = 6 SD above DMSO; activity score, % at 12 µM; 0.02% of 300,000 active;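 active = lowest replicate activity score at least 50, where 100 means six control SD above control mean; inconclusive = lowest score under 50 but half or more replicates reach 50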;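 note: yeast exposed to compound for 9 h at 30 °C; higher score means more reporter readthrough which indicates perturbed polyadenylation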
Arrestin-AP2 inh – inhibitors of beta-arrestin/AP2 binding, primary screen, biochemical, GPCR trafficking, flow cytometry; 0.31% of 340,000 active; inhibition, % at 10 µM; beta-arrestin 1 C-terminal peptide binding to AP2 beta2-adaptin appendage (human); FITC-arrestin peptide / GST-AP2 beads; AP2 beta2 appendage carries R879A mutation;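 active = inhibition above a set limit, near 3 SD of compounds lacking own fluorescence, cut at about 54% in these data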;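 note: plate controls were DMSO wells for no effect and 5 µM unlabelled arrestin peptide for full effect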
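Material – AP2 appendage R879A on GSH beads · Buffer or medium – PBS with 0.05% Tween 20 and 0.1% BSA · Probe or stimulus – fluorescein-tagged arrestin peptide at 50 nM final · Incubation – compound with beads 12 min RT, then probe 1 h RT · Detection – high-throughput flow cytometry of beads, ex 488, em 535 nm · Evaluation – percent response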
ALR inh – inhibitors of human ALR sulfhydryl oxidase, primary screen, biochemical, H2O2 detection, HRP-luminol luminescence, single point | purified ALR, DTT oxidation | inhibition, % (no concentration beside the values) | 3.8% of 290,000 active | AID 485317, 2010;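 active = mean replicate inhibition above about 79%, with every replicate also reaching it, limit read from the data; inconclusive = only one of the two criteria met; inactive = mean below limit and not every replicate reaching it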
Pemphigus Ab inh – inhibitors of pemphigus antibody binding to DSG3, primary screen, biochemical, bead-based, flow cytometry, scFv-GFP | Desmoglein-3 (Homo sapiens), P32926 | DSG3-coupled beads, scFv-anti-DSG3-GFP binding; stronger effect = lower value | binding (percent of control), % at 10 µM | 0.48% of 310,000 active;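 active = binding more than 3 SD below its plate's average and above zero; inconclusive = below that plate limit but binding exactly zero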;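 note: hits lower antibody fragment binding to DSG3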
Starred values were filed as active, the others as inactive; ? = inconclusive; · = no result given. Sampled rows, rich in hits. Any-hit rate of the full collection: about 4.6%.

SMILES	NLRP3 yeast inh	NALP1 inh	PolyA inh	Arrestin-AP2 inh	ALR inh	Pemphigus Ab inh
Cc1cc(S(=O)(=O)c2ccc([N+](=O)[O-])cn2)ccc1Br	-1	·	-19	13	-3	109
O=C(NCc1ccc(Cl)cc1)C1CCCO1 (configuration not stated)	7	0	24	47	1	110
CCCCCc1nnc(NC(=O)C2=COCCO2)s1	21	·	-6	33	-2	94
COc1cc(C(=O)COC(=O)Cc2cnc3sccn23)cc(OC)c1OC	-11	18	-9	4	-5	97
[O-]c1c[n+](-c2ccc(-[n+]3cc([O-])on3)cc2)no1	13	24	28	1	98*	100
Cc1cc(=O)[nH]c(SCC(=O)c2ccc(O)c(O)c2)n1	17	-1	20	-11	99*	100
COC(=O)CSc1nc(C(C)C)nc2ccccc12	-2	7	-13	-10	-11	109
CC1CCC(C(C)C)C(OCC(O)CNC(C)c2ccccc2)C1 (configuration not stated)	17	20	4	-10	-58	99
CCN(C(=O)Cc1ccccc1OC)c1nnc(-c2ccncc2)s1	12	0	-11	-3	-5	100
CCC(C)NC(=O)Cc1c(C)c2cc3c(cc2oc1=O)OC(C)(C)CC3 (configuration not stated)	0	8	-4	-8	-5	98
Cc1cc(N2CCOCC2)nc2ccc(NC(=S)N3CCN(c4ccccc4)CC3)cc12	24	-1	6	5	6	1.0*
COc1ccc(N(C)C(=O)CCC(=O)Nc2ccc3nc(N4CCOCC4)cc(C)c3c2)c(OC)c1	9	5	-1	8	·	89*
CCc1ccc(CN2CCCC(CNS(=O)(=O)c3ccc(OC)cc3)C2)cc1 (configuration not stated)	14	4	-24	39	-2	110
Cc1ccc(S(=O)(=O)c2c(COC(=O)c3ccccc3Cl)c(-c3ccccc3)nn2C)cc1	0	42*	-6	-7	-2	·
O=C(Nc1ccc([N+](=O)[O-])cc1)Nc1cnccn1	16	17	-6	-8	-2	101
CCCOC(=O)C1=C(C)NC(=O)NC1c1cccc2ccccc12 (configuration not stated)	-3	13	-4	-51	-9	2.5*
COc1cc(C(=O)Nc2ccc(N(C)C)cc2)c([N+](=O)[O-])cc1OC	3	-1	-11	28	89*	111
COCCCNC1=C(C#N)C(=O)NC(c2cccs2)S1 (configuration not stated)	·	·	·	·	·	108
COc1ccc(NC(=O)CNS(=O)(=O)c2ccc3nc(C)sc3c2)c(OC)c1	4	-2	-11	5	99*	109
Cc1nc(-c2cccc(NC(=O)c3cccc(S(=O)(=O)N4CCCC4)c3)c2)cs1	5	·	·	24	-2	·
COc1cc(/C=N/NC(=O)C(=O)/C=C2\NC(C)(C)Cc3ccccc32)ccc1O	-12	-16	13	7	82*	99
CSc1ncccc1C(=O)N1CCCC(N2CCN(c3ccccc3C)CC2)C1 (configuration not stated)	·	·	·	·	·	104
O=[N+]([O-])c1ccc2cn(C3OC(CO)C(O)C3O)nc2c1 (configuration not stated)	·	·	·	·	·	108
NS(=O)(=O)c1ccc(NC(=O)c2cc(-c3cccs3)nc3ccccc23)cc1	6	27	18	10	-8	36*
COc1ccccc1OCC(=O)NCCSCc1cccc(Cl)c1	32	48*	-35	-7	·	100
SMILES	NLRP3 yeast inh	NALP1 inh	PolyA inh	Arrestin-AP2 inh	ALR inh	Pemphigus Ab inh
CCN(CC)c1ccc(NC(=O)CCS(=O)(=O)c2cccc3nsnc23)c(C)c1	1	-8	11	-18	99*	101
CCCC(=O)Nc1ccc(NC(=O)Cc2ccccc2)cn1	8	21	9	-3	99*	100
CC(/C=C1\SC(=S)N(CCCC(=O)Nc2ccc(C(=O)O)c(O)c2)C1=O)=C\c1ccccc1	·	7	-5	·	97*	·
CC(O)C(NS(=O)(=O)c1ccc2ccccc2c1)C(=O)OCC(=O)Nc1ccccc1OC(F)F (configuration not stated)	·	·	·	3	·	99
OCCN(CCO)CC(O)Cn1c2ccccc2c2ccccc21 (configuration not stated)	5	14	-11	11	-13	100
COc1ccc(C=NNC(=O)c2ccccc2NS(=O)(=O)c2cccs2)cc1O	9	·	·	-4	66	·
CC(CSc1nc2ccccc2s1)Cn1c(N2CCCC2)nc2c1c(=O)[nH]c(=O)n2C (configuration not stated)	16	36	3	-9	98*	95
NNCCc1ccccc1	4	36	-10	13	99*	104
COc1cc(/C=N/NC(=O)c2cccc(NC(=O)c3ccccc3)c2)ccc1O	-10	-3	20	-3	98*	103
COc1ccc(/C=C/C(=O)NC(=S)NNC(=O)c2c(-c3ccccc3)noc2C)cc1	32	9	-2	10	-2	98
CC1Oc2cc3oc4c(O)c(O)ccc4c(=O)c3c(O)c2C1(C)C (configuration not stated)	11	·	-21	0	98*	99
Cc1ccc(S(=O)(=O)Nc2cc(C)c(O)cc2C)cc1	10	3	6	39	98*	97
CCOC(=O)c1ccc(NC(=O)CSCCC(=O)O)cc1	11	-21	1	-9	99*	100
CC(C)N1CC2(CC(c3ccccc3C(F)(F)F)=NO2)CN1C(=O)c1ccco1 (configuration not stated)	·	·	·	·	·	104
COc1ccc(C(=O)C2CCCN(Cc3c(F)ccc(F)c3F)C2)c(OC)c1 (configuration not stated)	31	12	-3	40	1	96
COc1ccc(C(=O)CN2C3=NCCCN3c3ccccc32)cc1OC	9	22	-6	5	-6	110
Cc1ccc(S(=O)(=O)CCC(=O)Nc2nc(C(C)(C)C)cs2)cc1	13	6	21	-13	-1	·
CCCCN(C(=O)c1ccncc1)c1c(N)n(CCC)c(=O)[nH]c1=O	12	·	·	1	-1	93
